Reference: ChEMBL document CHEMBL1177842, “New 6-amino-[1,2,4]triazolo[3,4-b][1,3,4]thiadiazines and [1,2,4]triazolo[3,4-b] [1,3,4]thiadiazin-6-ones: synthesis, characterization and antibacterial activity evaluation” (2010)
≈ marks a conversion by molar mass, not a printed value. Calls of active or inactive are those of the source. The rule behind the calls is not given here.

Legend:
Type in all cases: functional
[1] = system: Acinetobacter baumannii; assay: Antibacterial activity against Acinetobacter baumannii ATCC 19606 after 24 hrs by broth microdilution technique
How it was run: (§1)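 MIC by broth microdilution following NCCLS recommendations. Strains were grown in Mueller-Hinton broth and the inoculum was 5 × 10^5 cfu in 1 mL. Compounds were dissolved in DMSO and serially diluted in tubes to final concentrations of 1024 down to 2 µg/mL. 24 h old inoculum was added. After 35 °C for 24 h, the MIC was the lowest concentration inhibiting visible growth. Tetracycline and ampicillin served as standards.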

[2] = system: Citrobacter freundii; assay: Antibacterial activity against Citrobacter freundii […] after 24 hrs by broth microdilution technique; how it was run: as §1
[3] = system: Enterobacter cloacae; assay: Antibacterial activity against Enterobacter cloacae ATCC 49141 after 24 hrs by broth microdilution technique; how it was run: as §1
[4] = system: Escherichia coli; assay: Antibacterial activity against Escherichia coli ATCC 25922 after 24 hrs by broth microdilution technique; details: ATCC 25922, 24 h; how it was run: as §1
[5] = system: Pseudomonas aeruginosa; assay: Antibacterial activity against Pseudomonas aeruginosa ATCC 9027 after 24 hrs by broth microdilution technique; how it was run: as §1
[6] = system: Enterococcus faecalis; assay: Antibacterial activity against Enterococcus faecalis ATCC 29212 after 24 hrs by broth microdilution technique; details: ATCC 29212, 24 h; how it was run: as §1
[7] = system: Staphylococcus aureus; assay: Antibacterial activity against Staphylococcus aureus ATCC 25923 after 24 hrs by broth microdilution technique; details: ATCC 25923, 24 h; how it was run: as §1
[8] = system: Staphylococcus epidermidis; assay: Antibacterial activity against Staphylococcus epidermidis ATCC 14990 after 24 hrs by broth microdilution technique; details: ATCC 14990, 24 h; how it was run: as §1
[9] = system: Bacillus cereus; assay: Antibacterial activity against Bacillus cereus ATCC 13061 after 24 hrs by broth microdilution technique; how it was run: as §1

Row | SMILES | MIC ([1]; ATCC 19606, 24 h) | MIC [2] | MIC ([3]; ATCC 49141, 24 h) | MIC [4] | MIC ([5]; ATCC 9027, 24 h) | MIC [6] | MIC [7] | MIC [8] | MIC ([9]; ATCC 13061, 24 h) | MIC [3] | MIC [1] | MIC [5] | MIC [9]
1 | O=C1CSc2nnc(-c3ccc(S(=O)(=O)c4ccccc4)cc3)n2N1 | 256 µg/mL (≈ 687 µM) | 512 µg/mL (≈ 1370 µM) | 512 µg/mL (≈ 1370 µM) | 128 µg/mL (≈ 344 µM) | 128 µg/mL (≈ 344 µM) | 1020 µg/mL (≈ 2750 µM) | 512 µg/mL (≈ 1370 µM) | 32 µg/mL (≈ 85.9 µM) | 1020 µg/mL (≈ 2750 µM) | – | – | – | –
2 | Nn1c(S)nnc1-c1ccc(S(=O)(=O)c2ccc(Br)cc2)cc1 | 128 µg/mL (≈ 311 µM) | 512 µg/mL (≈ 1240 µM) | 512 µg/mL (≈ 1240 µM) | 1020 µg/mL (≈ 2490 µM) | 512 µg/mL (≈ 1240 µM) | 1020 µg/mL (≈ 2490 µM) | 512 µg/mL (≈ 1240 µM) | 512 µg/mL (≈ 1240 µM) | 1020 µg/mL (≈ 2490 µM) | – | – | – | –
3 | Nn1c(-c2ccc(S(=O)(=O)c3ccc(Cl)cc3)cc2)n[nH]c1=S | 128 µg/mL (≈ 349 µM) | 512 µg/mL (≈ 1400 µM) | 512 µg/mL (≈ 1400 µM) | 1020 µg/mL (≈ 2790 µM) | 128 µg/mL (≈ 349 µM) | 1020 µg/mL (≈ 2790 µM) | 512 µg/mL (≈ 1400 µM) | 512 µg/mL (≈ 1400 µM) | 1020 µg/mL (≈ 2790 µM) | – | – | – | –
4 | O=S(=O)(c1ccc(Br)cc1)c1ccc(-c2nnc3n2N=C(Nc2ccccc2)CS3)cc1 | 512 µg/mL (≈ 973 µM) | 512 µg/mL (≈ 973 µM) | 512 µg/mL (≈ 973 µM) | 256 µg/mL (≈ 486 µM) | 256 µg/mL (≈ 486 µM) | 1020 µg/mL (≈ 1950 µM) | 1020 µg/mL (≈ 1950 µM) | 1020 µg/mL (≈ 1950 µM) | 512 µg/mL (≈ 973 µM) | – | – | – | –
5 | CN(C)[C@@H]1C(O)=C(C(N)=O)C(=O)[C@@]2(O)C(O)=C3C(=O)c4c(O)cccc4[C@@](C)(O)[C@H]3C[C@@H]12 [TETRACYCLINE] | 2 µg/mL (≈ 4.5 µM) | 2 µg/mL (≈ 4.5 µM) | – | 2 µg/mL (≈ 4.5 µM) | 16 µg/mL (≈ 36 µM) | 32 µg/mL (≈ 72 µM) | < 2 µg/mL | 32 µg/mL (≈ 72 µM) | < 2 µg/mL | inactive | – | – | –
6 | Nn1c(SCC(=O)O)nnc1-c1ccc(S(=O)(=O)c2ccc(Cl)cc2)cc1 | 1020 µg/mL (≈ 2410 µM) | 512 µg/mL (≈ 1210 µM) | 1020 µg/mL (≈ 2410 µM) | 64 µg/mL (≈ 151 µM) | 256 µg/mL (≈ 603 µM) | 256 µg/mL (≈ 603 µM) | 128 µg/mL (≈ 301 µM) | 256 µg/mL (≈ 603 µM) | 1020 µg/mL (≈ 2410 µM) | – | – | – | –
7 | O=C1CSc2nnc(-c3ccc(S(=O)(=O)c4ccc(Br)cc4)cc3)n2N1 | 256 µg/mL (≈ 567 µM) | 512 µg/mL (≈ 1130 µM) | 512 µg/mL (≈ 1130 µM) | 128 µg/mL (≈ 284 µM) | 128 µg/mL (≈ 284 µM) | 1020 µg/mL (≈ 2270 µM) | 1020 µg/mL (≈ 2270 µM) | 1020 µg/mL (≈ 2270 µM) | 1020 µg/mL (≈ 2270 µM) | – | – | – | –
8 | Nn1c(SCC(=O)Nc2ccccc2)nnc1-c1ccc(S(=O)(=O)c2ccc(Cl)cc2)cc1 | 1020 µg/mL (≈ 2050 µM) | 512 µg/mL (≈ 1020 µM) | 512 µg/mL (≈ 1020 µM) | 128 µg/mL (≈ 256 µM) | 32 µg/mL (≈ 64 µM) | 1020 µg/mL (≈ 2050 µM) | 128 µg/mL (≈ 256 µM) | 256 µg/mL (≈ 512 µM) | 1020 µg/mL (≈ 2050 µM) | – | – | – | –
9 | O=S(=O)(c1ccc(Cl)cc1)c1ccc(-c2nnc3n2N=C(Nc2ccccc2)CS3)cc1 | 512 µg/mL (≈ 1060 µM) | 128 µg/mL (≈ 266 µM) | 1020 µg/mL (≈ 2120 µM) | 128 µg/mL (≈ 266 µM) | 64 µg/mL (≈ 133 µM) | 1020 µg/mL (≈ 2120 µM) | 256 µg/mL (≈ 531 µM) | 1020 µg/mL (≈ 2120 µM) | 1020 µg/mL (≈ 2120 µM) | – | – | – | –
10 | CCOC(=O)C1Sc2nnc(-c3ccc(S(=O)(=O)c4ccc(Cl)cc4)cc3)n2NC1=O (configuration not stated) | 1020 µg/mL (≈ 2140 µM) | 512 µg/mL (≈ 1070 µM) | 512 µg/mL (≈ 1070 µM) | 512 µg/mL (≈ 1070 µM) | 128 µg/mL (≈ 267 µM) | 1020 µg/mL (≈ 2140 µM) | 1020 µg/mL (≈ 2140 µM) | 1020 µg/mL (≈ 2140 µM) | 1020 µg/mL (≈ 2140 µM) | – | – | – | –
11 | O=c1[nH]n2c(-c3ccc(S(=O)(=O)c4ccc(Br)cc4)cc3)nnc2sc1=O | 1020 µg/mL (≈ 2200 µM) | 512 µg/mL (≈ 1100 µM) | 512 µg/mL (≈ 1100 µM) | 512 µg/mL (≈ 1100 µM) | 64 µg/mL (≈ 138 µM) | 1020 µg/mL (≈ 2200 µM) | 64 µg/mL (≈ 138 µM) | 512 µg/mL (≈ 1100 µM) | 1020 µg/mL (≈ 2200 µM) | – | – | – | –
12 | Nn1c(-c2ccc(S(=O)(=O)c3ccccc3)cc2)n[nH]c1=S | 512 µg/mL (≈ 1540 µM) | 512 µg/mL (≈ 1540 µM) | 512 µg/mL (≈ 1540 µM) | 512 µg/mL (≈ 1540 µM) | 512 µg/mL (≈ 1540 µM) | 1020 µg/mL (≈ 3080 µM) | 512 µg/mL (≈ 1540 µM) | 128 µg/mL (≈ 385 µM) | 1020 µg/mL (≈ 3080 µM) | – | – | – | –
13 | Nn1c(SCC(=O)Nc2ccccc2)nnc1-c1ccc(S(=O)(=O)c2ccc(Br)cc2)cc1 | 1020 µg/mL (≈ 1880 µM) | 1020 µg/mL (≈ 1880 µM) | 256 µg/mL (≈ 470 µM) | 256 µg/mL (≈ 470 µM) | 128 µg/mL (≈ 235 µM) | 1020 µg/mL (≈ 1880 µM) | 64 µg/mL (≈ 118 µM) | 256 µg/mL (≈ 470 µM) | 512 µg/mL (≈ 940 µM) | – | – | – | –
14 | Nn1c(SCC(=O)O)nnc1-c1ccc(S(=O)(=O)c2ccccc2)cc1 | 1020 µg/mL (≈ 2620 µM) | 512 µg/mL (≈ 1310 µM) | 1020 µg/mL (≈ 2620 µM) | 64 µg/mL (≈ 164 µM) | 256 µg/mL (≈ 656 µM) | 512 µg/mL (≈ 1310 µM) | 256 µg/mL (≈ 656 µM) | 128 µg/mL (≈ 328 µM) | 1020 µg/mL (≈ 2620 µM) | – | – | – | –
15 | O=C1CSc2nnc(-c3ccc(S(=O)(=O)c4ccc(Cl)cc4)cc3)n2N1 | 256 µg/mL (≈ 629 µM) | 512 µg/mL (≈ 1260 µM) | 512 µg/mL (≈ 1260 µM) | 128 µg/mL (≈ 315 µM) | 128 µg/mL (≈ 315 µM) | 512 µg/mL (≈ 1260 µM) | 256 µg/mL (≈ 629 µM) | 256 µg/mL (≈ 629 µM) | 1020 µg/mL (≈ 2520 µM) | – | – | – | –
16 | CC1(C)S[C@@H]2[C@H](NC(=O)[C@H](N)c3ccccc3)C(=O)N2[C@H]1C(=O)O [AMPICILLIN] | – | 2 µg/mL (≈ 5.72 µM) | – | – | – | < 2 µg/mL | < 2 µg/mL | < 2 µg/mL | – | inactive | inactive | inactive | inactive
17 | Nn1c(SCC(=O)O)nnc1-c1ccc(S(=O)(=O)c2ccc(Br)cc2)cc1 | 1020 µg/mL (≈ 2180 µM) | 512 µg/mL (≈ 1090 µM) | 1020 µg/mL (≈ 2180 µM) | 64 µg/mL (≈ 136 µM) | 256 µg/mL (≈ 545 µM) | 512 µg/mL (≈ 1090 µM) | 512 µg/mL (≈ 1090 µM) | 512 µg/mL (≈ 1090 µM) | 1020 µg/mL (≈ 2180 µM) | – | – | – | –
